# Bioassay records from PubChem BioAssay.
# TAAR1 antag: human TAAR1 antagonists, primary screen, Fluo-8 calcium fluorescence, CHO RD-HGA16 cells; 360,000 tested, 1.5% active; Trace amine-associated receptor 1 (Homo sapiens), Q96RJ0; inhibition, % at 3 µM; antagonist;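 active = inhibition above a per-plate cutoff, the mean inhibition of test compounds on that plate plus 3 SD, cut at about 49% in these data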
#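 Test system – hTAAR1-expressing CHO RD-HGA16 cells, Gα16-coupled · Also added – β-PEA at EC80 concentration, post-compound challenge · Compound – 3 µM, single point · Incubation – dye loading 75 min at 37 °C, then 30 min room temperature · Measured by – Fluo-8 intracellular calcium dye fluorescence, real-time kinetic reads · Benchmarks – vehicle and agonist controls · Replicates – singlicate, one well per test compound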
# MC4R barr agon: MC4R agonists recruiting beta-arrestin, primary screen, cell-based, luminescence, agonist arm of biased-ligand search; Melanocortin receptor 4 (Homo sapiens), P32245; U2OS MC4R beta-arrestin complementation; percent of melanotan II response, DMSO zero; activation, % at 8.9 µM; 360,000 tested, 0.98% active;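 active = activation above a per-plate cutoff, the mean activation of sample wells on that plate plus 3 SD, cut at about 8% in these data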
# TAAR1 ag: human TAAR1 agonists, primary screen, Fluo-8 calcium fluorescence, CHO RD-HGA16 cells. 360,000 tested, 0.99% active. vehicle wells 0%, saturating PEA agonist 100%. activation, % at 3 µM;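 active = activation above the mean activation of all test compounds in the run plus 3 SD, cut at about 38% in these data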
#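 System: CHO-derived RD-HGA16 cells with stable Gα16 and human TAAR1 / Times: 17-24 h plating, Fluo-8 75 min 37 °C, 30 min RT / Technique: calcium-sensitive Fluo-8 signal, excitation 470-495, emission 515-575 nm / Measure: % activation relative to PEA EC100 response / Benchmarks: DMSO and PEA EC100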
# B2AR ag: beta2AR agonists driving receptor internalization, primary screen, cell-based, FAP fluorogen, flow cytometry | Beta-2 adrenergic receptor (Homo sapiens), P07550 | response, % (no concentration beside the values) | 340,000 tested, 0.43% active | Am2.2-beta2AR cells;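 active = response above a set limit, near 3 SD of response in nonfluorescent compounds, cut at about 42% in these data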
# HTR2A ag: mouse Htr2a agonists via beta-arrestin recruitment, primary screen, cell-based, luminescence | CHO-K1 mHTR2A beta-arrestin complementation; percent of 30 µM serotonin response | activation, % at 7.6 µM | 360,000 tested, 0.66% active;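 active = activation above a run cutoff, the mean activation of all tested compounds plus 3 SD, cut at about 14% in these data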
# Target sequence (P35363 whole entry, looked up): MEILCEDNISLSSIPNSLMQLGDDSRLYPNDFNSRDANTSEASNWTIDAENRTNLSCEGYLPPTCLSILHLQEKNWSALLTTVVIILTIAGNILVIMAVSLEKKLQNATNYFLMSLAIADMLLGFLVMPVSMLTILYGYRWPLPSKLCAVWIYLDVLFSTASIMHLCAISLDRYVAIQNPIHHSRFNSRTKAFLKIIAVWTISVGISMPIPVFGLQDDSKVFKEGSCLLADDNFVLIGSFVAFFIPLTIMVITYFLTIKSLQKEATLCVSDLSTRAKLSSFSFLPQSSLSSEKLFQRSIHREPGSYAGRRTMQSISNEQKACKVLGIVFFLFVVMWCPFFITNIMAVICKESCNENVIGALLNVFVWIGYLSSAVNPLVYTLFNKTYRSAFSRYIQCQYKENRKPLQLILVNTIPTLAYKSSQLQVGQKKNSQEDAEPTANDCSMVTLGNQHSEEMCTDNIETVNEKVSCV
# MC4R antagonist: MC4R antagonists of cAMP signaling, primary screen, cell-based, TR-FRET, antagonist arm of biased-ligand search; MC4R-expressing cells, MTII-stimulated cAMP, LANCE TR-FRET; 360,000 tested, 0.48% active; Melanocortin receptor 4 (Homo sapiens), P32245; inhibition, % at 6.5 µM; AID 540295, 2011;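 active = inhibition above its plate's cutoff, the mean of tested wells on that plate plus 3 SD, cut at about 29% in these data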
#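 System: U2OS cells stably expressing human melanocortin 4 receptor (MC4R). Reagent: Melanotan II challenge after compound preincubation. Doses: 6.5 µM. Times: 30-min compound, 1-h challenge, 1-h detection, room temperature. Measured by: TR-FRET with Eu-cAMP and labeled anti-cAMP, 671 nm. Replicates: singlicate.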
# MC4R barr conf: MC4R beta-arrestin agonists, retest, confirmation, cell-based, luminescence, U2OS; U2OS MC4R beta-arrestin recruitment; scaled DMSO 0%, Melanotan II 100%; shares compounds with MC4R barr agon; 2,400 tested, 31% active; activation, % at 8.9 µM;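 active = mean activation across replicates above the hit cutoff set in the earlier primary screen, cut at about 8% in these data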
# MOR DOR agonist: agonists of MOR-DOR heterodimerization, counter-screen for MC4R biased agonist project, cell-based, luminescence. shares compounds with MC4R barr agon. U2OS PathHunter beta-arrestin, beta-gal luminescence; percent of deltorphin B response, DMSO zero. activation, % at 9.2 µM. 2,400 tested, 5.8% active. AID 602194, 2012;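 active = mean activation across replicates exceeds the hit threshold derived in the earlier primary screen, cut at about 18% in these data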
# Hits are given with their value; – = inactive; · = no result shown. Rows were chosen to be rich in hits. Some 4.3% of all compounds tested hit in one or more screens of this group.
SMILES,TAAR1 antag,MC4R barr agon,TAAR1 ag,B2AR ag,HTR2A ag,MC4R antagonist,MC4R barr conf,MOR DOR agonist
C=CCN1C(=O)C(CC(=O)Nc2ccc(OCCC)cc2)N(CCCN2CCN(Cc3ccccc3)CC2)C1=S (centres undefined),–,22,–,–,–,–,9.4,22
COC(=O)c1cc2c(c3c4ccccc4n(S(C)(=O)=O)c13)C(=O)N(Cc1ccccc1)C2,–,·,–,·,·,·,·,·
CCc1c(C)sc(NC(=O)Cn2nc(C(F)(F)F)c3c2CCCC3)c1C#N,–,10.4,–,–,–,–,–,–
CCCCn1c(NC(=O)c2ccccc2)c(C#N)c2nc3ccccc3nc21,–,–,–,–,–,–,·,·
C#C[C@]1(OC(C)=O)CCC2C3CCC4=CC(=O)CC[C@@H]4C3CC[C@@]21C (some centres undefined),–,–,–,–,–,–,·,·
Cc1ccc(O)c(C(=O)/C=C/c2ccc3c(c2)OCCCO3)c1,–,23,–,–,–,–,24,–
OC(CNCCc1ccc(C(F)(F)F)cc1)COC(c1ccccc1)c1ccccc1 (centres undefined),–,36,–,–,–,–,22,–
CCC(C(=O)OC)n1cnc2c(nnn2-c2ccc(F)cc2)c1=O (centres undefined),–,–,–,–,–,–,·,·
Clc1ccccc1/C=N/NC1=Nc2cccc3cccc1c23,–,18.3,–,–,–,–,25.2,–
O=C(CSc1nc(CCC2CCCC2)nc2ccccc12)NCc1ccc2c(c1)OCO2,–,19.6,–,–,–,–,–,–
Cc1ccc(C(=O)NCC(=O)Nc2cccc(C(F)(F)F)c2)cc1,–,15,–,–,–,–,–,–
CCCCN1CC(C)(C)[C@H](CC(=O)NC)C1=O,–,–,–,·,–,–,·,·
CC(C)[C@H](N)C(=O)N1CCC(C(=O)N[C@@H](Cc2ccccc2)C(=O)NCc2ccc(F)cc2)CC1,–,–,–,–,–,–,·,·
CC(C)(C)c1ccc(S(=O)(=O)NCC(=O)N2CCCC2)cc1,–,–,–,–,–,–,·,·
O=C(CC[C@H]1O[C@@H](n2cnc3c(NC(=O)c4ccccc4)ncnc32)[C@H](O)[C@@H]1O)NCc1ccco1,–,·,–,·,–,·,·,·
N#Cc1ccccc1OCCCN1CCC(C(O)(c2ccccc2)c2ccccc2)CC1,–,·,–,·,–,·,·,·
COc1cccc(N2CCN(C(=O)CCCCCn3c(=S)[nH]c4cc5c(cc4c3=O)OCO5)CC2)c1,–,35,–,–,–,–,14,21
Cc1ccc(NC(=O)Cn2nc(-c3ccccc3)nc2-c2ccccc2)c(C)c1,–,17,–,–,–,–,–,–
Cc1nc2c(sc(=S)n2Cc2ccco2)c(=O)n1CC(=O)Nc1cc(F)ccc1F,–,12,–,–,–,–,–,–
CCCCNC(=O)COC(=O)c1cc2c(C)nn(-c3ccccc3)c2s1,–,–,–,–,–,–,·,·
COC(=O)c1cc2c(c3c4cc(F)ccc4n(S(=O)(=O)c4ccc(C)cc4)c13)C(=O)N(Cc1ccccc1)C2,–,·,–,·,·,·,·,·
CC(=O)NCCNc1nc(NCc2cccs2)nc2ccsc12,–,–,–,·,–,–,·,·
CCC(c1nc2ccccc2[nH]1)n1c(=O)c(-c2ccco2)nc2ccccc21 (centres undefined),–,·,–,·,–,·,·,·
O=[N+]([O-])c1cccc(S(=O)(=O)NCC2CC3CCC2C3)c1 (centres undefined),–,–,–,–,–,–,·,·
CCCCCNC(=O)Cc1ccc(S(=O)(=O)N2CCOCC2)s1,–,–,–,–,–,–,·,·
SMILES,TAAR1 antag,MC4R barr agon,TAAR1 ag,B2AR ag,HTR2A ag,MC4R antagonist,MC4R barr conf,MOR DOR agonist
CC(=O)Nc1ccc(S(=O)(=O)NC2CC(=O)N(c3ccc(C)cc3)C2)cc1 (centres undefined),–,–,–,–,–,–,·,·
Cc1cccc(C(=O)NC(=S)Nc2ccccc2C(=O)O)c1,–,–,–,–,–,–,·,·
Cc1cc(C)c2nc(Nc3nc(-c4ccccc4)cc(=O)[nH]3)nc(C)c2c1,–,27,–,–,–,–,17,–
COc1cc(CN2CCN(c3cccc(C)c3C)CC2)cc(Br)c1O,–,11.7,–,–,–,–,–,–
CCCc1cc(-c2[nH]ncc2-c2ccc(C(=O)OCC)o2)c(O)cc1O,–,23,–,–,–,–,10,–
Cc1cc(C)c2nc(-c3ccccn3)cc(C(=O)Nc3cc(C)on3)c2c1,–,16,–,–,–,–,–,–
COc1ccc(C2=Nn3c(nnc3-c3ccccc3)SC2)cc1OC,–,–,–,–,–,–,·,·
CSc1ccc(S(=O)(=O)N(C)Cc2ccccc2)cc1,–,–,–,–,–,–,·,·
NC(=O)CC(NC(=O)c1ccccc1)c1ccc(NCCc2ccc(Cl)cc2)c([N+](=O)[O-])c1 (centres undefined),–,13,–,–,–,–,–,–
Cc1ccc(C)c(C(=O)CCC(=O)Nc2ccc(F)cc2)c1,–,–,–,–,–,–,·,·
COc1ccc(NC(=O)c2csc(Cc3ccc(Cl)cc3)n2)cc1,–,–,–,–,–,–,·,·
Cc1ccc2sc(N(CCCN(C)C)C(=O)c3nc4ccccc4s3)nc2c1C,–,40,–,–,–,–,26,31
CCOC(=O)c1c(-c2ccc(C)o2)csc1NC(=O)COC(=O)c1ccc(NC(N)=O)cc1,–,24,–,–,–,–,–,–
C#CCN1C(=O)[C@]2(OCCC=C[C@H]2C)c2cc(OC)ccc21,–,·,–,·,·,·,·,·
CCCc1cc(=O)oc2cc3oc(C)c(C)c3cc12,–,13,–,–,–,–,–,–
Cn1cc(/C=C2\SC(=O)N(c3ccccc3)C2=O)c2ccccc21,–,15,–,–,–,–,–,–
O=C1NC[C@H](CCCCN2CCN(Cc3ccccc3)C(=O)C2=O)N(CCC2CCCCC2)C1=O,–,·,–,·,–,·,·,·
CCC(=O)NC(=S)Nc1ccc(NC(=O)COc2ccc(Cl)c(C)c2)cc1,–,19,–,–,–,–,–,–
Cc1ccc(C)c(N2CCN(S(=O)(=O)c3ccc4[nH]c(=O)ccc4c3)CC2)c1,–,16.8,–,–,–,–,–,–
Cc1nc2c(sc(=S)n2Cc2ccco2)c(=O)n1CC(=O)Nc1ccc(F)cc1,–,15,–,–,–,–,–,–
